The target of assay [1] is T1, Prostaglandin G/H synthase 2 (Mus musculus, UniProt Q05769).
T1 sequence (Q05769 whole entry): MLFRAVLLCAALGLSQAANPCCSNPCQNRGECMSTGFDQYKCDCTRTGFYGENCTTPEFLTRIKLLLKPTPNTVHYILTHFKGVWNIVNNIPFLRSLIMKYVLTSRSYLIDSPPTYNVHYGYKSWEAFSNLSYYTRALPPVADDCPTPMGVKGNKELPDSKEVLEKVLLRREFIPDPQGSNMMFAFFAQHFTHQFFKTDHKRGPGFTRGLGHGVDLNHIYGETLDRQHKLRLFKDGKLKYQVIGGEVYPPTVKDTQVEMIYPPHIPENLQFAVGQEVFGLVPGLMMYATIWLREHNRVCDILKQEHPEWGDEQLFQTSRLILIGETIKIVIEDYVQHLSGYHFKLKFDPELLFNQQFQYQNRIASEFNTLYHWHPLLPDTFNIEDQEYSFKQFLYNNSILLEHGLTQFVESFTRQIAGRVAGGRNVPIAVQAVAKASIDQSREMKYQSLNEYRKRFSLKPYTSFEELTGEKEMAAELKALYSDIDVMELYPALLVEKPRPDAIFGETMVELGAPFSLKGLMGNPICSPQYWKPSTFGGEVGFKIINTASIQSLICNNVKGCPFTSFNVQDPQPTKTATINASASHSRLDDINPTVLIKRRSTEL
Put plainly: Inhibition of COX2-mediated PGE2 production in LPS-stimulated mouse RAW264.7 cells by enzyme immunoassay.

In the next assay the test system is RAW264.7. Put plainly: Cytotoxicity against mouse RAW264.7 cells assessed as cell viability at 10 uM by MTT assay. Type of assay: functional. As to conditions: read-out: Activity. The gist of the method:
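RAW 264.7 mouse macrophage-like cells tested with or without LPS; viability read by MTT assay and reported as percent cell […]; values are the mean of three experiments.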
In general terms: Tetrazolium assays rely on reduction of a dye to a coloured formazan, in cell work by metabolically active cells.

Assay [2] deals with T2, Prostaglandin G/H synthase 2 (Homo sapiens, UniProt P35354).
T2 sequence (P35354 whole entry): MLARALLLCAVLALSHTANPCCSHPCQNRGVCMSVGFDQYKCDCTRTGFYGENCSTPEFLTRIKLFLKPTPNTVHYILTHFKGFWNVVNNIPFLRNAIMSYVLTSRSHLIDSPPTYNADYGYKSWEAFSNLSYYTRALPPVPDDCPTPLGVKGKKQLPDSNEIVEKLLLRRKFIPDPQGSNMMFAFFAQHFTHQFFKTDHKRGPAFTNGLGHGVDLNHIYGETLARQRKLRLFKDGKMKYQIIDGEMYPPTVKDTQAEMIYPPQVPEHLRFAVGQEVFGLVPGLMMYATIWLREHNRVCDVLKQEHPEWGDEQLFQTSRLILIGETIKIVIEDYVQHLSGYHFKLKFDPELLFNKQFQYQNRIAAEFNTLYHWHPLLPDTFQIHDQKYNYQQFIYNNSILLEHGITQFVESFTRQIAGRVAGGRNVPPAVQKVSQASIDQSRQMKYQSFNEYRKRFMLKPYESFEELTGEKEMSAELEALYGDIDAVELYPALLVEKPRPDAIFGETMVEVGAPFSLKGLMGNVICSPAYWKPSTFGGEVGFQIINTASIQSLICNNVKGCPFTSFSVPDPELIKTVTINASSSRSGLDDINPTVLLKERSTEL
Put plainly: Inhibition of COX2. The method in brief: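 RAW 264.7 mouse macrophage cells were plated at 2 × 10⁵ cells/well and treated with LPS for 24 h to induce COX-2, then washed. Compounds in DMSO were added in fresh medium containing arachidonic acid for 2 h. PGE₂ released into the medium was measured by EIA, and inhibition was expressed as the mean of three experiments.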

`O=C(/C=C/c1ccc(OCc2ccccc2)cc1)c1ccccc1O` gave an IC50 in assay [1] of 4.1 µM. The viability at 10 µM with RAW264.7 worked out at 99%.
Take `CSc1ccc(/C=C/C(=O)c2ccccc2O)cc1`: the viability at 10 µM in the assay with RAW264.7 was determined as 85%.
On the same count and under the same terms, the same measure for `O=C(/C=C/c1ccccc1)c1ccccc1O` [2'-HYDROXYCHALCONE]: 119%.
Same read-out and setting: the same measure for `O=C(/C=C/c1ccc(Cl)c(Cl)c1)c1ccccc1O`: 155%; for `O=C(/C=C/c1ccc(Br)cc1)c1ccccc1O`: 162%; for `O=C(/C=C/c1cccc(Br)c1)c1ccccc1O`: 90%.
In the case of `O=C(/C=C/c1ccc(Cl)cc1)c1ccccc1O`, the viability at 10 µM with RAW264.7 was found to be 141%.
On the same count and under the same terms, the same measure for `COc1ccc(/C=C/C(=O)c2ccccc2O)cc1OCc1ccccc1`: 102%.
Take `COc1cccc(/C=C/C(=O)c2ccccc2O)c1OC`: the IC50 in assay [1] came out at 3.8 µM. Also, the viability at 10 µM in the assay with RAW264.7 was 93%.
`CS(=O)(=O)Nc1ccc([N+](=O)[O-])cc1OC1CCCCC1` [NS-398]: the viability at 10 µM in the assay with RAW264.7 was 104%.
For `Cc1ccc(/C=C/C(=O)c2ccccc2O)cc1`, the viability at 10 µM in the assay on RAW264.7 came to 152%.
Turning to `COc1ccc(/C=C/C(=O)c2ccccc2O)cc1Br`, the viability at 10 µM in the assay on RAW264.7 worked out at 159%.
For the molecule `COc1c(O)cc(O)c2c(=O)cc(-c3ccccc3)oc12` [WOGONIN], 1.07 µM corresponded to half-maximal inhibition in assay [1] (IC50). Further, the viability at 10 µM with RAW264.7 came to 111%.
As for `O=C(/C=C/c1ccc2c(c1)OCO2)c1ccccc1O`, the viability at 10 µM in the assay on RAW264.7 came to 118%.
Take `CC(=O)c1cc(C(C)=O)c2c(=O)cc(-c3ccccc3)oc2c1`: half-maximal inhibition in assay [2] (IC50) required 2.7 µM.
On to `O=C(/C=C/c1ccc(-c2ccccc2)cc1)c1ccccc1O`, for which the viability at 10 µM in the assay with RAW264.7 was found to be 135%.
Same read-out and setting: the same measure for `COc1ccc(/C=C/C(=O)c2ccccc2O)c(OC)c1`: 107%.
Turning to `COc1ccc(/C=C/C(=O)c2ccccc2O)cc1`, in the assay with RAW264.7, the viability at 10 µM worked out at 115%.
Molecule `COc1cc(/C=C/C(=O)c2ccccc2O)cc(OC)c1OC` yielded an IC50 in assay [1] of 6.2 µM. In addition, in the assay on RAW264.7, the viability at 10 µM amounted to 65%.
For the molecule `O=C(/C=C/c1ccc(OC(F)(F)F)cc1)c1ccccc1O`, the viability at 10 µM in the assay with RAW264.7 is 87%.
Take `O=C(/C=C/c1ccc(OCc2ccccc2)c(OCc2ccccc2)c1)c1ccccc1O`: the IC50 in assay [1] stood at 4.6 µM. In addition, the viability at 10 µM in the assay with RAW264.7 stood at 103%.

As a reminder, the IC50 is the concentration needed to halve the response being measured. Read a low IC50 as greater potency in that assay.
